The values below come from ChEMBL document CHEMBL1777792, “Synthesis and evaluation of indole-based new scaffolds for antimicrobial activities--identification of promising candidates” (Bioorg Med Chem Lett, 2011).

In test [1] the test system is Candida albicans. The test is described as follows: Antifungal activity against Candida albicans in yeast extract-peptone-glucose medium at 374 ug/ml after 48 hrs by disc diffusion assay in presence of 0.01% of sodium dodecylsulphate. The format is functional. The conditions noted are these: read-out: DIZ. An outline of the steps:
(§1)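 Disc diffusion on YEPD agar containing a cell-wall-disrupting agent (SDS, Congo red or calcofluor white) and spread with a set number of C. albicans cells. Compound and reference solvent spotted on 0.5 cm discs. Incubated at 30 °C, then inhibition zone diameter measured against solvent.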
For orientation: Agar diffusion results depend on both activity and mobility in agar.

Test [2] relates to Escherichia coli. The experiment in a line: Antibacterial activity against Escherichia coli harboring ampicillin-resistance gene encoding plasmid at 250 ug/ml after 24 hrs by disc diffusion assay. The test is classed as functional. The settings on record: read-out: DIZ. An outline of the steps:
(§2)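 Disc diffusion used an E. coli strain carrying a plasmid that encodes an ampicillin-resistance gene. Inhibition zone diameters were recorded and compared against the corresponding solvent controls.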

Test [3] has as its system Candida albicans. The test is described as follows: Antifungal activity against Candida albicans in yeast extract-peptone-glucose medium at 374 ug/ml after 48 hrs by disc diffusion assay in presence of 150 ug/ml of congo red. The format is functional. The gist of the method:
as §1

Test [4] concerns Candida albicans. The test is described as follows: Antifungal activity against Candida albicans in yeast extract-peptone-glucose medium at 374 ug/ml after 48 hrs by disc diffusion assay in presence of rhodamine 6G.
Test [5] deals with Escherichia coli. The experiment in a line: Antibacterial activity against Escherichia coli harboring ampicillin-resistance gene encoding plasmid at 428 ug/ml after 24 hrs by disc diffusion assay. The settings on record: read-out: DIZ. The format is functional. An outline of the steps: as §2
Test [6] has as its system Candida albicans. The test is described as follows: Antifungal activity against Candida albicans in yeast extract-peptone-glucose medium at 428 ug/ml after 48 hrs by disc diffusion assay in presence of 150 ug/ml of congo red. The test is classed as functional. The gist of the method: as §1
Test [7] concerns Candida albicans. The test is described as follows: Antifungal activity against Candida albicans in yeast extract-peptone-glucose medium at 428 ug/ml after 48 hrs by disc diffusion assay in presence of rhodamine 6G.
Test [8] has as its system Candida albicans. The experiment in a line: Antifungal activity against Candida albicans in synthetic dextrose minimal medium after 48 hrs by ELISA based serial dilution method. For orientation: ELISA stands for enzyme-linked immunosorbent assay.
Test [9] relates to Candida albicans. The test is described as follows: Antifungal activity against Candida albicans in yeast extract-peptone-glucose medium at 428 ug/ml after 48 hrs by disc diffusion assay in presence of 100 ug/ml of calcofluor white. The test is classed as functional. The gist of the method:
as §1

Test [10] deals with Candida albicans. The experiment in a line: Antifungal activity against Candida albicans in yeast extract-peptone-glucose medium at 428 ug/ml after 48 hrs by disc diffusion assay in presence of 0.01% of sodium dodecylsulphate. The format is functional. The conditions noted are these: read-out: DIZ. An outline of the steps: as §1
Test [11] deals with Candida albicans. The test is described as follows: Antifungal activity against Candida albicans in yeast extract-peptone-glucose medium at 428 ug/ml after 48 hrs by disc diffusion assay. The test is classed as functional. The conditions noted are these: read-out: DIZ. The gist of the method: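 Solid-phase assay on YEPD agar spread with a set number of C. albicans cells. Compound solution and reference solvent spotted onto 0.5 cm discs. Plates incubated at 30 °C, and inhibition zone diameter measured against solvent control.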

In test [12] the test system is Candida albicans. The experiment in a line: Antifungal activity against Candida albicans in yeast extract-peptone-glucose medium at 375 ug/ml after 48 hrs by disc diffusion assay in presence of rhodamine 6G.
Test [13] deals with Candida albicans. The test is described as follows: Antifungal activity against Candida albicans in yeast extract-peptone-glucose medium at 375 ug/ml after 48 hrs by disc diffusion assay. The conditions noted are these: read-out: DIZ. The format is functional. An outline of the steps:
(§3)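 C. albicans cells at a set number were spread on YEPD agar, either plain or containing the cell-wall disruptant named in the line (SDS, Congo red or calcofluor white). Compound solution, or the reference solvent as control, was spotted onto 0.5 cm discs placed on the lawn. Plates were incubated at 30 °C and the inhibition zone diameter was measured.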

Test [14] concerns Escherichia coli. The experiment in a line: Antibacterial activity against Escherichia coli harboring ampicillin-resistance gene encoding plasmid at 500 ug/ml after 24 hrs by disc diffusion assay. The test is classed as functional. The conditions noted are these: read-out: DIZ. An outline of the steps: as §2
Test [15] relates to Candida albicans. The experiment in a line: Antifungal activity against Candida albicans in yeast extract-peptone-glucose medium at 375 ug/ml after 48 hrs by disc diffusion assay in presence of 150 ug/ml of congo red. The format is functional. An outline of the steps: as §3
Test [16] deals with Candida albicans. The experiment in a line: Antifungal activity against Candida albicans in yeast extract-peptone-glucose medium at 375 ug/ml after 48 hrs by disc diffusion assay in presence of 0.01% of sodium dodecylsulphate. The format is functional. The conditions noted are these: read-out: DIZ. The gist of the method:
as §3

In test [17] the test system is Candida albicans. The test is described as follows: Antifungal activity against Candida albicans in yeast extract-peptone-glucose medium at 375 ug/ml after 48 hrs by disc diffusion assay in presence of 100 ug/ml of calcofluor white. The format is functional. The gist of the method:
as §3

For test [18], the system named is Candida albicans. The experiment in a line: Antifungal activity against Candida albicans in yeast extract-peptone-glucose medium at 250 ug/ml after 48 hrs by disc diffusion assay. The format is functional. The settings on record: read-out: DIZ. An outline of the steps: as §3
In test [19] the test system is Candida albicans. The experiment in a line: Antifungal activity against Candida albicans in yeast extract-peptone-glucose medium at 250 ug/ml after 48 hrs by disc diffusion assay in presence of 0.01% of sodium dodecylsulphate. The test is classed as functional. The conditions noted are these: read-out: DIZ. An outline of the steps:
as §3

Test [20] deals with Candida albicans. The experiment in a line: Antifungal activity against Candida albicans in yeast extract-peptone-glucose medium at 250 ug/ml after 48 hrs by disc diffusion assay in presence of 150 ug/ml of congo red. The test is classed as functional. The gist of the method:
as §3

Test [21] concerns Candida albicans. The test is described as follows: Antifungal activity against Candida albicans in yeast extract-peptone-glucose medium at 250 ug/ml after 48 hrs by disc diffusion assay in presence of 100 ug/ml of calcofluor white. The format is functional. An outline of the steps: as §3
For test [22], the system named is Candida albicans. The experiment in a line: Antifungal activity against Candida albicans in yeast extract-peptone-glucose medium at 250 ug/ml after 48 hrs by disc diffusion assay in presence of rhodamine 6G.
Test [23] concerns Candida albicans. The experiment in a line: Antifungal activity against Candida albicans in yeast extract-peptone-glucose medium at 150 ug/ml after 48 hrs by disc diffusion assay. The conditions noted are these: read-out: DIZ. The format is functional. An outline of the steps: as §3
The subject of test [24] is Candida albicans. The test is described as follows: Antifungal activity against Candida albicans in yeast extract-peptone-glucose medium at 150 ug/ml after 48 hrs by disc diffusion assay in presence of 100 ug/ml of calcofluor white. The format is functional. An outline of the steps:
as §3

Test [25] relates to Escherichia coli. The experiment in a line: Antibacterial activity against Escherichia coli harboring ampicillin-resistance gene encoding plasmid at 300 ug/ml after 24 hrs by disc diffusion assay. The test is classed as functional. The settings on record: read-out: DIZ. An outline of the steps:
as §2

In test [26] the test system is Candida albicans. The test is described as follows: Antifungal activity against Candida albicans in yeast extract-peptone-glucose medium at 150 ug/ml after 48 hrs by disc diffusion assay in presence of 150 ug/ml of congo red. The format is functional. The settings on record: read-out: DIZ. The gist of the method: as §3
Test [27] relates to Candida albicans. The experiment in a line: Antifungal activity against Candida albicans in yeast extract-peptone-glucose medium at 150 ug/ml after 48 hrs by disc diffusion assay in presence of 0.01% of sodium dodecylsulphate. The test is classed as functional. The conditions noted are these: read-out: DIZ. An outline of the steps:
as §3

For the molecule `O=C(C(=O)N1CCCCC1)c1cn(CCCn2cc(C(=O)C(=O)N3CCCCC3)c3ccccc32)c2ccccc12`, the zone of inhibition at 374 µg/mL in the test on Candida albicans [1] was 7.5 mm. For the same molecule, the zone of inhibition at 250 µg/mL with Escherichia coli [2] came to 9.5 mm. In addition, the “diameter of the inhibition zone (DIZ)” value in the test on Candida albicans [3] and with Candida albicans [4] was 6.5 mm in each case.

As usually defined, the IC50 is the midpoint of a concentration-inhibition curve. For `O=C(C(=O)N1CCCC1)c1cn(CCCn2cc(C(=O)C(=O)N3CCCC3)c3ccccc32)c2ccccc12`, the zone of inhibition at 428 µg/mL came out at 8 mm in the test with Escherichia coli [5], 6.5 mm with Candida albicans [10] and 7.5 mm in the test with Candida albicans [11]. The figures for the “diameter of the inhibition zone (DIZ)” value in the test on Candida albicans [6], in the test with Candida albicans [7] and in the test with Candida albicans [9] were 5.5 mm, 6.5 mm and 6.5 mm, respectively. Moreover, the 50% inhibitory concentration (IC50) in the test on Candida albicans [8] came to 465 µM.

In the case of `O=C(C(=O)N1CCOCC1)c1cn(CCCn2cc(C(=O)C(=O)N3CCOCC3)c3ccccc32)c2ccccc12`, the “diameter of the inhibition zone (DIZ)” value in the test with Candida albicans [12] was 7.5 mm; with Candida albicans [15] it was 8 mm; with Candida albicans [17], 6.5 mm. Moreover, the zone of inhibition at 375 µg/mL in the test with Candida albicans [13] stood at 7 mm; in the test on Candida albicans [16], 8.5 mm. The zone of inhibition at 500 µg/mL in the test with Escherichia coli [14] came to 6 mm.

Take `O=C(NCc1ccccc1)C(=O)c1cn(CCCn2cc(C(=O)C(=O)NCc3ccccc3)c3ccccc32)c2ccccc12`: the zone of inhibition at 250 µg/mL in the test with Escherichia coli [2] was determined as 12 mm; in the test on Candida albicans [18] it was 9 mm; in the test on Candida albicans [19], 8.5 mm. For the same molecule, the “diameter of the inhibition zone (DIZ)” value is listed as 8 mm in the test on Candida albicans [20], 7 mm in the test on Candida albicans [21] and 7 mm with Candida albicans [22]. The midpoint of inhibition in the test on Candida albicans [8], the IC50, lay at 121 µM.

With `O=C(C(=O)N1CCCCC1)c1cn(CCCCn2cc(C(=O)C(=O)N3CCCCC3)c3ccccc32)c2ccccc12`, the zone of inhibition at 150 µg/mL was determined as 6 mm in the test with Candida albicans [23], 6 mm in the test with Candida albicans [26] and 6.5 mm in the test on Candida albicans [27]. The “diameter of the inhibition zone (DIZ)” value in the test with Candida albicans [24] is listed as 6 mm. In addition, the zone of inhibition at 300 µg/mL in the test with Escherichia coli [25] was 10.5 mm.

For `O=C(C(=O)N1CCCC1)c1cn(CCCCn2cc(C(=O)C(=O)N3CCCC3)c3ccccc32)c2ccccc12`, the “diameter of the inhibition zone (DIZ)” value in the test on Candida albicans [12] is reported as 7.5 mm; in the test with Candida albicans [15], 8 mm; in the test with Candida albicans [17] it was 7.5 mm. The zone of inhibition at 375 µg/mL in the test with Candida albicans [13] came to 7.5 mm; in the test on Candida albicans [16], 8 mm. Besides, the zone of inhibition at 500 µg/mL in the test with Escherichia coli [14] was 10.5 mm. In the test with Candida albicans [8], the IC50 was 78 µM.
